Data as given in ChEMBL document CHEMBL3877264, “Quinolidene-rhodanine conjugates: Facile synthesis and biological evaluation” (Eur J Med Chem, 2017).
Converted amounts (≈) assume the structure as drawn.

Legend:
[1] = system: Staphylococcus aureus; experiment: Growth inhibition of Staphylococcus aureus NCIM 2010 at 30 ug/ml measured after 12 hrs relative to control; type: functional; conditions: NCIM 2010, 12 h, read-out: GI
Procedure, shortened: (§1)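 Bacteria grown in LB at 37 °C and 180 rpm to OD 1. Compounds added to wells, then 0.1% inoculum of 1 OD culture (620 nm). Growth read as OD at 620 nm after 8 h for gram-negative and after 12 h for gram-positive strains.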

[2] = system: Bacillus subtilis; experiment: Growth inhibition of Bacillus subtilis NCIM 2079 at 30 ug/ml measured after 12 hrs relative to control; type: functional; conditions: NCIM 2079, 12 h, read-out: GI; procedure, shortened: as §1
[3] = system: Escherichia coli; experiment: Growth inhibition of Escherichia coli NCIM 2688 at 10 ug/ml measured after 8 hrs relative to control; type: functional; conditions: NCIM 2688, 8 h, read-out: GI; procedure, shortened: as §1
[4] = system: Escherichia coli; experiment: Growth inhibition of Escherichia coli NCIM 2688 at 3 ug/ml measured after 8 hrs relative to control; type: functional; conditions: NCIM 2688, 8 h, read-out: GI; procedure, shortened: as §1
[5] = system: Mycobacterium tuberculosis; experiment: Growth inhibition of Mycobacterium tuberculosis H37Ra ATCC 25177 at active stage at 100 ug/ml measured after 8 days by XTT dye based two fold dilution method relative to control; type: functional; conditions: H37Ra ATCC 25177, 192 h, read-out: GI
Procedure, shortened: (§2)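 MTB H37Ra was grown in Dubos medium, then exposed in Mycobacterium pheli minimal medium (pH 6.6) to compounds dissolved in DMSO. The assay ended on day 8 (active) or day 12 (dormant). Viable cells were measured by XTT reduction menadione assay at 470 nm, blank-corrected, relative to vehicle control. Triplicates were expressed as mean ± SD. MIC came from dose-response curves.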

[6] = system: Mycobacterium tuberculosis; experiment: Growth inhibition of Mycobacterium tuberculosis H37Ra ATCC 25177 at active stage at 50 ug/ml measured after 8 days by XTT dye based two fold dilution method relative to control; type: functional; conditions: H37Ra ATCC 25177, 192 h, read-out: GI; procedure, shortened: as §2
[7] = system: Mycobacterium tuberculosis; experiment: Growth inhibition of Mycobacterium tuberculosis H37Ra ATCC 25177 at active stage at 25 ug/ml measured after 8 days by XTT dye based two fold dilution method relative to control; type: functional; conditions: H37Ra ATCC 25177, 192 h, read-out: GI; procedure, shortened: as §2
[8] = system: Mycobacterium tuberculosis; experiment: Growth inhibition of Mycobacterium tuberculosis H37Ra ATCC 25177 at active stage at 0.78 ug/ml measured after 8 days by XTT dye based two fold dilution method relative to control; type: functional; conditions: H37Ra ATCC 25177, 192 h, read-out: GI; procedure, shortened: as §2
[9] = system: Mycobacterium tuberculosis; experiment: Growth inhibition of Mycobacterium tuberculosis H37Ra ATCC 25177 at dormant stage at 50 ug/ml measured after 12 days by XTT dye based two fold dilution method relative to control; type: functional; conditions: H37Ra ATCC 25177, 288 h, read-out: GI; procedure, shortened: as §2
[10] = system: Mycobacterium tuberculosis; experiment: Growth inhibition of Mycobacterium tuberculosis H37Ra ATCC 25177 at dormant stage at 3.13 ug/ml measured after 12 days by XTT dye based two fold dilution method relative to control; type: functional; conditions: H37Ra ATCC 25177, 288 h, read-out: GI; procedure, shortened: as §2
[11] = system: Mycobacterium tuberculosis; experiment: Growth inhibition of Mycobacterium bovis BCG ATCC 35743 at dormant stage at 100 ug/ml measured after 12 days by nitrate reductase dye based two fold dilution method relative to control; type: functional; conditions: BCG str. ATCC 35743, 288 h, read-out: GI
Procedure, shortened: (§3)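 M. bovis BCG was grown in Dubos medium and assayed in Mycobacterium pheli minimal medium (pH 6.6), with compounds from DMSO stocks. Incubation lasted 8 days for active and 12 days for dormant cultures. Viability was read by nitrate reductase at 540 nm against cell-free blanks, with vehicle set as 100% growth. Primary screen was at 30, 10 and 3 µg/ml, in triplicate, mean ± SD. MIC was taken from dose-response curves.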

[12] = system: Mycobacterium tuberculosis; experiment: Growth inhibition of Mycobacterium bovis BCG ATCC 35743 at dormant stage at 1.56 ug/ml measured after 12 days by nitrate reductase dye based two fold dilution method relative to control; type: functional; conditions: BCG str. ATCC 35743, 288 h, read-out: GI; procedure, shortened: as §3
[13] = system: Mycobacterium tuberculosis; experiment: Growth inhibition of Mycobacterium bovis BCG ATCC 35743 at active stage at 25 ug/ml measured after 8 days by nitrate reductase dye based two fold dilution method relative to control; type: functional; conditions: BCG str. ATCC 35743, 192 h, read-out: GI; procedure, shortened: as §3
[14] = system: Mycobacterium tuberculosis; experiment: Growth inhibition of Mycobacterium bovis BCG ATCC 35743 at active stage at 1.56 ug/ml measured after 8 days by nitrate reductase dye based two fold dilution method relative to control; type: functional; conditions: BCG str. ATCC 35743, 192 h, read-out: GI; procedure, shortened: as §3
[15] = system: Mycobacterium tuberculosis; experiment: Growth inhibition of Mycobacterium bovis BCG ATCC 35743 at active stage at 0.78 ug/ml measured after 8 days by nitrate reductase dye based two fold dilution method relative to control; type: functional; conditions: BCG str. ATCC 35743, 192 h, read-out: GI; procedure, shortened: as §3
[16] = system: Mycobacterium tuberculosis; experiment: Growth inhibition of Mycobacterium bovis BCG ATCC 35743 at dormant stage at 3 ug/ml measured after 12 days by nitrate reductase dye based two fold dilution method relative to control; type: functional; conditions: BCG str. ATCC 35743, 288 h, read-out: GI; procedure, shortened: as §3
[17] = system: Mycobacterium tuberculosis; experiment: Growth inhibition of Mycobacterium bovis BCG ATCC 35743 at active stage measured after 8 days by nitrate reductase dye based two fold dilution method; type: functional; conditions: BCG str. ATCC 35743, 192 h; procedure, shortened: as §3
[18] = system: Mycobacterium tuberculosis; experiment: Growth inhibition of Mycobacterium tuberculosis H37Ra ATCC 25177 at dormant stage measured after 12 days by XTT dye based two fold dilution method; type: functional; conditions: H37Ra ATCC 25177, 288 h; procedure, shortened: as §2
[19] = system: Mycobacterium tuberculosis; experiment: Growth inhibition of Mycobacterium bovis BCG ATCC 35743 at dormant stage measured after 12 days by nitrate reductase dye based two fold dilution method; type: functional; conditions: BCG str. ATCC 35743, 288 h; procedure, shortened: as §3
[20] = system: Candida albicans; experiment: Antifungal activity against Candida albicans NCIM 3471 by standard agar method; type: functional
Procedure, shortened: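 MICs determined by standard agar method; DMSO as solvent control.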

[21] = Cytotoxicity against primary HUVEC measured after 48 hrs by MTT assay; type: toxicity, cell-based; conditions: human
[22] = Cytotoxicity against human THP1 cells measured after 48 hrs by MTT assay; type: toxicity, cell-based, THP-1
Procedure, shortened: (§4)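 MTT assay with 48 h compound exposure. THP-1 macrophages made by 24 h PMA treatment. Each concentration tested in triplicate in one experiment. % cytotoxicity = (control−test)/(control−blank)×100, with control = cells + DMSO and blank = medium without cells. IC50 from % survival versus concentration plots.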

[23] = Cytotoxicity against […]-differentiated human THP1 cells measured after 48 hrs by MTT assay; type: toxicity, cell-based, THP-1; procedure, shortened: as §4
[24] = Cytotoxicity against human HeLa cells at 100 ug/ml assessed as growth inhibition measured after 48 hrs by MTT assay relative to control; type: toxicity, cell-based; conditions: read-out: GI
[25] = Selectivity index, ratio of GI50 for HUVEC to MIC for Mycobacterium tuberculosis H37Ra ATCC 25177 at dormant stage
[26] = Selectivity index, ratio of GI50 for […]-differentiated human THP1 cells to MIC for Mycobacterium tuberculosis H37Ra ATCC 25177 at dormant stage; type: toxicity, cell-based, THP-1; conditions: read-out: Selectivity Index
Procedure, shortened: (§5)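 SI is the cell-line GI50 divided by the dormant-stage mycobacterial MIC. […] THP-1 macrophages were PMA-differentiated for 24 h.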

[27] = Selectivity index, ratio of GI50 for human A549 cells to MIC for Mycobacterium tuberculosis H37Ra ATCC 25177 at dormant stage; type: toxicity, cell-based; conditions: read-out: Selectivity Index; procedure, shortened: as §5
[28] = Selectivity index, ratio of GI50 for human PANC1 cells to MIC for Mycobacterium tuberculosis H37Ra ATCC 25177 at dormant stage; type: toxicity, cell-based, PANC-1; conditions: read-out: Selectivity Index; procedure, shortened: as §5

SMILES | inhibition of growth at 30 µg/mL [1] | inhibition of growth at 30 µg/mL [2] | inhibition of growth at 10 µg/mL [3] | inhibition of growth at 3 µg/mL [4] | inhibition of growth at 100 µg/mL [5] | inhibition of growth at 50 µg/mL [6] | inhibition of growth at 25 µg/mL [7] | inhibition of growth at 0.78 µg/mL [8] | inhibition of growth at 50 µg/mL [9] | inhibition of growth at 3.13 µg/mL [10] | inhibition of growth at 100 µg/mL [11] | inhibition of growth at 1.56 µg/mL [12] | inhibition of growth at 25 µg/mL [13] | inhibition of growth at 1.56 µg/mL [14] | inhibition of growth at 0.78 µg/mL [15] | inhibition of growth at 3 µg/mL [16] | IC50 [17] | IC90 [17] | IC50 [18] | IC90 [18] | further results
COc1ccc2nc(Cl)c(/C=C3\SC(=S)NC3=O)cc2c1 | 103% | 21.2% | -36.1% | 3.11% | 90.3% | 101% | 90.2% | -20.6% | 90.5% | 4.7% | 97.7% | -28.8% | 88.2% | -39.1% | -67.9% | -46.3% | 3.7 µg/mL (≈ 11 µM) | 5 µg/mL (≈ 14.8 µM) | 3.3 µg/mL (≈ 9.8 µM) | 4.7 µg/mL (≈ 14 µM) | IC50 [19]: 2.9 µg/mL (≈ 8.61 µM); IC90 [19]: 6.8 µg/mL (≈ 20.2 µM); MIC [20]: 150 µg/mL (≈ 445 µM); GI50 at 48 h [21]: > 100 µg/mL; GI50 at 48 h [22]: > 100 µg/mL; GI50 at 48 h [23]: > 100 µg/mL; inhibition at 48 h, 100 ug/ml [24]: 31.3%; Selectivity Index [25]: 20.8; selectivity ratio [26]: 20.8; selectivity ratio [27]: 20.8; selectivity ratio [28]: 20.8
O=C1NC(=S)S/C1=C\c1cc2cc(Cl)ccc2nc1Cl | 101% | 101% | 109% | 106% | 92.7% | 97.5% | 100% | 24.1% | 86.4% | 42.4% | 98.7% | 60.5% | 99.9% | 86.2% | 7.4% | 99.8% | 1 µg/mL (≈ 2.93 µM) | 1.7 µg/mL (≈ 4.98 µM) | 2.2 µg/mL (≈ 6.45 µM) | 6.3 µg/mL (≈ 18.5 µM) | IC50 [19]: 1.3 µg/mL (≈ 3.81 µM); IC90 [19]: 2.2 µg/mL (≈ 6.45 µM); MIC [20]: 100 µg/mL (≈ 293 µM); GI50 at 48 h [21]: > 100 µg/mL; GI50 at 48 h [22]: > 100 µg/mL; GI50 at 48 h [23]: > 100 µg/mL; inhibition at 48 h, 100 ug/ml [24]: 45.5%; Selectivity Index [25]: 15.6; selectivity ratio [26]: 15.6; selectivity ratio [27]: 15.6; selectivity ratio [28]: 15.6
